Assay results from ChEMBL document CHEMBL1141787, “Antifungal activity of artemisinin derivatives” (J Nat Prod, 2005).
In brackets after ≈: the same amount, converted by molar mass. Activity calls are given as the source filed them. The calls are words filed in the database; no cut-off is given here.

What was measured:
Format in all cases: functional, organism-based
Cryptococcus neoformans [1] = test: Antifungal activity against Cryptococcus neoformans ATCC 90113 at 50 ug/mL by modified NCCLS method
Procedure, shortened: (§1)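 Broth microdilution following a modified NCCLS method. The inoculum was a subculture diluted in its incubation broth. Compounds were dissolved in DMSO, serially diluted in normal saline and tested in duplicate, at final concentrations starting at 50 µg/mL. Amphotericin B served as positive control, with media-only blanks. Turbidity was read at 630 nm before and after incubation. Percent growth was plotted against concentration to give IC50/MIC.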

Cryptococcus neoformans [2] = test: Antifungal activity against Cryptococcus neoformans ATCC 90113 by modified NCCLS method; procedure, shortened: as §1
Candida albicans [3] = test: Antifungal activity against Candida albicans ATCC 90028 at 50 ug/mL by modified NCCLS method; procedure, shortened: as §1
Candida albicans [4] = test: Antifungal activity against Candida albicans ATCC 90028 by modified NCCLS method; procedure, shortened: as §1

## C=C1C(=O)O[C@@H]2OC3(C)CC[C@H]4[C@H](C)CC[C@@H]1[C@@]24OO3 (single isomer, unassigned) [ARTEMISITENE]
Cryptococcus neoformans [1]
  Activity: inactive
Cryptococcus neoformans [2]
  IC50: 0.045 µg/mL (≈ 0.161 µM)
Candida albicans [3]
  Activity: inactive

## CO[C@H]1O[C@@H]2OC3(C)CC[C@H]4[C@H](C)CC[C@@H]([C@H]1C)[C@@]24OO3 (single isomer, unassigned) [ARTEMETHER]
Cryptococcus neoformans [2]
  IC50: 0.6 µg/mL (≈ 2.01 µM)
  MIC: 25 µg/mL (≈ 83.8 µM)
Candida albicans [3]
  Activity: inactive

## CCO[C@@H]1O[C@@H]2O[C@]3(C)CC[C@H]4[C@H](C)CC[C@@H]([C@H]1C)[C@@]24OO3 [ALPHA-ARTEETHER]
Candida albicans [4]
  IC50: 3 µg/mL (≈ 9.6 µM)
Cryptococcus neoformans [2]
  IC50: 0.045 µg/mL (≈ 0.144 µM)
  MIC: 1.56 µg/mL (≈ 4.99 µM)
Candida albicans [3]
  Activity: inactive

## C[C@@H]1CC[C@H]2[C@@H](C)C(=O)O[C@@H]3O[C@@]4(C)CC[C@@H]1[C@]32OO4 [ARTEMISININ]
Candida albicans [4]
  IC50: 8 µg/mL (≈ 28.3 µM)
  MIC: 50 µg/mL (≈ 177 µM)
Cryptococcus neoformans [2]
  IC50: 2 µg/mL (≈ 7.08 µM)
  MIC: 50 µg/mL (≈ 177 µM)

## C[C@H]1[C@@H](OCCCCO)O[C@@H]2O[C@]3(C)CC[C@H]4[C@H](C)CC[C@@H]1[C@@]24OO3
Cryptococcus neoformans [1]
  Activity: inactive
Cryptococcus neoformans [2]
  IC50: 0.6 µg/mL (≈ 1.68 µM)
Candida albicans [3]
  Activity: inactive

## CCO[C@H]1O[C@@H]2O[C@@]3(C)CC[C@H]4[C@H](C)CC[C@@H]([C@H]1C)[C@@]24OO3 [ARTEMOTIL]
Candida albicans [4]
  IC50: 15 µg/mL (≈ 48 µM)
  MIC: 50 µg/mL (≈ 160 µM)
Cryptococcus neoformans [2]
  IC50: 0.085 µg/mL (≈ 0.272 µM)
  MIC: 3.13 µg/mL (≈ 10 µM)

## C[C@H]1[C@@H](O[C@H]2CC[C@@H](O)CC2)O[C@@H]2O[C@]3(C)CC[C@H]4[C@H](C)CC[C@@H]1[C@@]24OO3
Cryptococcus neoformans [1]
  Activity: inactive
Cryptococcus neoformans [2]
  IC50: 0.9 µg/mL (≈ 2.35 µM)
Candida albicans [3]
  Activity: inactive

## C=C1[C@@H](OCCO)O[C@@H]2O[C@]3(C)CC[C@H]4[C@H](C)CC[C@@H]1[C@@]24OO3
Cryptococcus neoformans [1]
  Activity: inactive
Cryptococcus neoformans [2]
  IC50: 3 µg/mL (≈ 9.19 µM)
Candida albicans [3]
  Activity: inactive

## C[C@@H]1[C@H](O)[C@@H](C)/C=C/C=C/C=C/C=C/C=C/C=C/C=C/[C@H](O[C@@H]2O[C@H](C)[C@@H](O)[C@H](N)[C@@H]2O)C[C@@H]2O[C@](O)(C[C@@H](O)C[C@@H](O)[C@H](O)CC[C@@H](O)C[C@@H](O)CC(=O)O[C@H]1C)C[C@H](O)[C@H]2C(=O)O [AMPHOTERICIN B]
Candida albicans [4]
  IC50: 0.1 µg/mL (≈ 0.108 µM)
  MIC: 0.15 µg/mL (≈ 0.162 µM)
Cryptococcus neoformans [2]
  IC50: 0.35 µg/mL (≈ 0.379 µM)
  MIC: 0.625 µg/mL (≈ 0.676 µM)

## C[C@H]1[C@@H](Oc2ccc(O)cc2)O[C@@H]2O[C@]3(C)CC[C@H]4[C@H](C)CC[C@@H]1[C@@]24OO3
Cryptococcus neoformans [1]
  Activity: inactive
Cryptococcus neoformans [2]
  IC50: 0.087 µg/mL (≈ 0.231 µM)
Candida albicans [3]
  Activity: inactive

## C[C@H]1[C@@H](O)O[C@@H]2OC3(C)CC[C@H]4[C@H](C)CC[C@@H]1[C@@]24OO3 (single isomer, unassigned) [ARTENIMOL]
Candida albicans [4]
  IC50: 9 µg/mL (≈ 31.7 µM)
Cryptococcus neoformans [2]
  IC50: 0.09 µg/mL (≈ 0.317 µM)
  MIC: 12.5 µg/mL (≈ 44 µM)
Candida albicans [3]
  Activity: inactive

## CC1=CO[C@@H]2O[C@]3(C)CC[C@H]4[C@H](C)CC[C@@H]1[C@@]24O3
Candida albicans [4]
  IC50: 30 µg/mL (≈ 120 µM)
Cryptococcus neoformans [1]
  Activity: inactive
Cryptococcus neoformans [2]
  IC50: 6 µg/mL (≈ 24 µM)
Candida albicans [3]
  Activity: inactive

## C[C@H]1[C@@H](O[C@H]2CC[C@H](O)CC2)O[C@@H]2O[C@]3(C)CC[C@H]4[C@H](C)CC[C@@H]1[C@@]24OO3
Cryptococcus neoformans [1]
  Activity: inactive
Cryptococcus neoformans [2]
  IC50: 1 µg/mL (≈ 2.61 µM)
Candida albicans [3]
  Activity: inactive

## C[C@H]1[C@@H](Oc2ccc(S)cc2)O[C@@H]2O[C@]3(C)CC[C@H]4[C@H](C)CC[C@@H]1[C@@]24OO3
Cryptococcus neoformans [1]
  Activity: inactive
Cryptococcus neoformans [2]
  IC50: 0.31 µg/mL (≈ 0.79 µM)
Candida albicans [3]
  Activity: inactive

## CO[C@@H]1O[C@@H]2O[C@]3(C)CC[C@H]4[C@H](C)CC[C@@H]([C@H]1C)[C@@]24OO3
Cryptococcus neoformans [1]
  Activity: inactive
Cryptococcus neoformans [2]
  IC50: 1.5 µg/mL (≈ 5.03 µM)
Candida albicans [3]
  Activity: inactive

## CC1=CO[C@@H]2O[C@]3(C)CC[C@H]4[C@H](C)CC[C@@H]1[C@@]24OO3 [ANHYDRODIHYDROARTEMISININ]
Candida albicans [4]
  IC50: 7 µg/mL (≈ 26.3 µM)
  MIC: 50 µg/mL (≈ 188 µM)
Cryptococcus neoformans [2]
  IC50: 0.045 µg/mL (≈ 0.169 µM)
  MIC: 0.195 µg/mL (≈ 0.732 µM)
